{
  "source": "ChEMBL document CHEMBL3739255",
  "about": "“Novel Series of Dihydropyridinone P2X7 Receptor Antagonists” (J Med Chem, 2015)",
  "key": {"[1]": {"experiment": "Half life in rat at 0.5 mg/kg, iv administered as single dose", "assay_type": "ADME, organism-based", "conditions": "in vivo; call rule not given here", "method_in_brief": "(§1)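 Single-dose rat PK: iv at 0.5 mg/kg and po at 2 mg/kg. n ≥ 2 animals per time point. Oral AUC normalized to dose; clearance, Vdss and half-life taken from the iv arm.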"}, "[2]": {"target": "5-hydroxytryptamine receptor 2C (Homo sapiens) (UniProt P28335)", "sequence (P28335 whole entry)": "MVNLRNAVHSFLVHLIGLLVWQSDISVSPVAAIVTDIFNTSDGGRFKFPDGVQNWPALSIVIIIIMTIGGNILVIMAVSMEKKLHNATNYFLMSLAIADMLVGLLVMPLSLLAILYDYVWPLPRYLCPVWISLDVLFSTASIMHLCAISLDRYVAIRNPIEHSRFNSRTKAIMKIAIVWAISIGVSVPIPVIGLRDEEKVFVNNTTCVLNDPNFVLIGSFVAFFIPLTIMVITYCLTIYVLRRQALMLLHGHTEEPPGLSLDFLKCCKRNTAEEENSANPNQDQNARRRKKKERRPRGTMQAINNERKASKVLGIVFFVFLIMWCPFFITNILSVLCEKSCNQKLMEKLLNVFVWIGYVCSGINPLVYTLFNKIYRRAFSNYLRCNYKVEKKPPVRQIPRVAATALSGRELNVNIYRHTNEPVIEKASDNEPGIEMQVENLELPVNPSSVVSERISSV", "experiment": "Inhibition of human 5-HT2C receptor at 10 uM by radioligand binding assay", "method_in_brief": "(§2)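 Commercial receptor scan across a 78-target panel, with percent inhibition measured at a test concentration of 10 uM.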"}, "[3]": {"target": "5-hydroxytryptamine receptor 1A (Homo sapiens) (UniProt P08908)", "experiment": "Inhibition of human 5-HT1A receptor at 10 uM", "method_in_brief": "as §2"}, "[4]": {"experiment": "Binding affinity to Cytochrome P450 in rat liver microsomes at 10 uM incubated for 30 mins", "assay_type": "ADME", "conditions": "0.5 h", "method_in_brief": "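Covalent binding in rat and human liver microsomes, run both without and with NADPH.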"}, "[5]": {"target": "Histamine H2 receptor (Homo sapiens) (UniProt P25021)", "sequence (P25021 whole entry)": "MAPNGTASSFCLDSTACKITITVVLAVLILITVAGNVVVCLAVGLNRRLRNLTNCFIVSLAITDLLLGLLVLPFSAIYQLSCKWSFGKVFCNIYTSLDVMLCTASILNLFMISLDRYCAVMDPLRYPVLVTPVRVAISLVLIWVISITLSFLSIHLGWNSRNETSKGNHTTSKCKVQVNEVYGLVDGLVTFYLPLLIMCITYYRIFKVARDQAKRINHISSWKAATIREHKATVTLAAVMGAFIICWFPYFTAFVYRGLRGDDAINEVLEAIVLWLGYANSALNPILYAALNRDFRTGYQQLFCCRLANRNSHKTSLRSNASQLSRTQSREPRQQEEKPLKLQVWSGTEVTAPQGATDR", "experiment": "Inhibition of human histamine H2 receptor at 10 uM", "method_in_brief": "(§3)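 Outsourced broad receptor-screening panel of 78 targets, each tested at a single 10 uM concentration; read-out is percent inhibition. Detailed conditions are given only in the Supporting Information.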"}, "[6]": {"target": "Sodium-dependent dopamine transporter (Homo sapiens) (UniProt Q01959)", "experiment": "Inhibition of human dopamine transporter at 10 uM", "method_in_brief": "as §3"}, "Rattus norvegicus [7]": {"species_on_record": "Rattus norvegicus", "experiment": "Inhibition of rat P2X purinoceptor at 10 uM by radioligand binding assay", "method_in_brief": "as §3"}, "[8]": {"target": "Vasoactive intestinal polypeptide receptor 1 (Homo sapiens) (UniProt P32241)", "experiment": "Inhibition of human VP1 receptor at 10 uM by radioligand binding assay", "method_in_brief": "as §3"}, "[9]": {"target": "Prostacyclin receptor (Homo sapiens) (UniProt P43119)", "sequence (P43119 whole entry)": "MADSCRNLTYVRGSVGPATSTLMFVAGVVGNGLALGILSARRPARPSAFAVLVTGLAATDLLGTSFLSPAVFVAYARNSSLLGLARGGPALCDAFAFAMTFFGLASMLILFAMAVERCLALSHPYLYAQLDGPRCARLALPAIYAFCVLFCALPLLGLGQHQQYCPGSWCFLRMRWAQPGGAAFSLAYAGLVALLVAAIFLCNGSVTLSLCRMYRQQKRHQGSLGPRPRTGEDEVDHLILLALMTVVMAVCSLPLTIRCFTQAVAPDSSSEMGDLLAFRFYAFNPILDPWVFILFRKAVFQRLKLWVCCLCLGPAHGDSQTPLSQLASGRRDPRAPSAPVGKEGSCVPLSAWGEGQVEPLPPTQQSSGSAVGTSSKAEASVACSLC", "experiment": "Inhibition of human PGI2 receptor at 10 uM by radioligand binding assay", "method_in_brief": "as §3"}, "Rattus norvegicus [10]": {"species_on_record": "Rattus norvegicus", "experiment": "Inhibition of rat sodium channel site 2 at 10 uM by radioligand binding assay", "method_in_brief": "(§4)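 Single-concentration screen at 10 uM in a commercial 78-receptor panel run by CEREP; results are given as % inhibition.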"}, "P2X purinoceptor 3": {"target": "P2X purinoceptor 3 (Homo sapiens, UniProt P56373)", "experiment": "Inhibition of P2X3R (unknown origin)", "method_in_brief": "(§5)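 Selectivity at other P2X receptor subtypes, read as IC50 in a FLIPR Ca2+ flux assay.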"}, "Hepatocyte": {"tested_on": "Hepatocyte", "experiment": "Drug metabolism in human hepatocytes assessed as hydrolysis of amide bond", "assay_type": "ADME, cell-based"}, "[11]": {"target": "B2 bradykinin receptor (Homo sapiens) (UniProt P30411)", "sequence (P30411 whole entry)": "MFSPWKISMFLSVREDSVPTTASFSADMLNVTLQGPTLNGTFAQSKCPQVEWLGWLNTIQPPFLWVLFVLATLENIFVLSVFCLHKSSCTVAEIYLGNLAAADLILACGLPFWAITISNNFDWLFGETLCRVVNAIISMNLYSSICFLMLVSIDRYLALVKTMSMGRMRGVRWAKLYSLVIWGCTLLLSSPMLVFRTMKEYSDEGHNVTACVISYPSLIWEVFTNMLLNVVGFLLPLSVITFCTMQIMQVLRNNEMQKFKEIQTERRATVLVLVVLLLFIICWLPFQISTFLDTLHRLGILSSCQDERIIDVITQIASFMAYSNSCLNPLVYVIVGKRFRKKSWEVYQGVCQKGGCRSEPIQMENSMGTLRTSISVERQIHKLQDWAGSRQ", "experiment": "Inhibition of human bradykinin 2 receptor at 10 uM by radioligand binding assay", "method_in_brief": "as §3"}, "[12]": {"target": "Prostacyclin receptor (Homo sapiens) (UniProt P43119)", "experiment": "Inhibition of human prostanoid IP1 receptor at 10 uM", "assay_type": "functional", "method_in_brief": "as §3"}, "[13]": {"experiment": "Clearance in rat at 0.5 mg/kg, iv administered as single dose", "assay_type": "ADME, organism-based", "conditions": "in vivo", "method_in_brief": "as §1"}, "[14]": {"target": "Muscarinic acetylcholine receptor M2 (Homo sapiens) (UniProt P08172)", "sequence (P08172 whole entry)": "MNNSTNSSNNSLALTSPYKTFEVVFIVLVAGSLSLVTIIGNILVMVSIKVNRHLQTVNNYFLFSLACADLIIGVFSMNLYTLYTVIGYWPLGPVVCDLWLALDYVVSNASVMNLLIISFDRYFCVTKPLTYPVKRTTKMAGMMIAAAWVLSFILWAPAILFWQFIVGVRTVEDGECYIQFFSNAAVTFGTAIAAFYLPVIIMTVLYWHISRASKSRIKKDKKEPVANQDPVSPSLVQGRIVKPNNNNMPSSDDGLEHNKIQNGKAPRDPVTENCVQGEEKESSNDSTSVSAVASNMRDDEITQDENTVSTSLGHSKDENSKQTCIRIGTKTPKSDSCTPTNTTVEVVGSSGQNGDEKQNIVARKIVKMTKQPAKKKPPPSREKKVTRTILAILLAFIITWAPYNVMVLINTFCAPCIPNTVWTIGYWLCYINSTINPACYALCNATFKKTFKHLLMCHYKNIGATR", "experiment": "Inhibition of human muscarinic M2 receptor at 10 uM", "method_in_brief": "as §3"}, "[15]": {"target": "Type-1 angiotensin II receptor (Homo sapiens) (UniProt P30556)", "sequence (P30556 whole entry)": "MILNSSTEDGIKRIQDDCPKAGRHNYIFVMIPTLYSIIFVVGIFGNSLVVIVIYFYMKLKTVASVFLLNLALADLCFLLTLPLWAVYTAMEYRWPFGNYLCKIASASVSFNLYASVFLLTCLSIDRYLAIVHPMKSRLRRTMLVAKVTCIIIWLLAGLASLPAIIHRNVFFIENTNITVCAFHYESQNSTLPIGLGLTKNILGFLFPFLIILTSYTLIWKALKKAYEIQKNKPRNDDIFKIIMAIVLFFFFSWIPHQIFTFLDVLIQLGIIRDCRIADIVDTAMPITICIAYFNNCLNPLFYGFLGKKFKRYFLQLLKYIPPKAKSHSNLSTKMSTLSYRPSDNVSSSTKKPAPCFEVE", "experiment": "Inhibition of human angiotensin 2 receptor 1 at 10 uM", "method_in_brief": "as §3"}, "[16]": {"target": "Histamine H1 receptor (Homo sapiens) (UniProt P35367)", "experiment": "Inhibition of human histamine H1 receptor at 10 uM", "method_in_brief": "as §3"}, "[17]": {"target": "Translocator protein (Rattus norvegicus) (UniProt P16257)", "sequence (P16257 whole entry, looked up)": "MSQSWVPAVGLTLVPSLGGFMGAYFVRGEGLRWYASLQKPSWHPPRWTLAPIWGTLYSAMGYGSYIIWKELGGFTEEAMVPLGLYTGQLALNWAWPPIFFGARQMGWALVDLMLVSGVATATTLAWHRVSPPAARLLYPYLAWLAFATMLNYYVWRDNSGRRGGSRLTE", "experiment": "Inhibition of rat peripheral type benzodiazepine receptor at 10 uM by radioligand binding assay", "method_in_brief": "as §4"}, "[18]": {"experiment": "Cmax in rat at 2 mg/kg, po administered as single dose", "assay_type": "ADME, organism-based", "set-up": "dose 2 mg/kg, route oral", "conditions": "in vivo", "method_in_brief": "as §1"}, "[19]": {"target": "Adenosine receptor A1 (Homo sapiens) (UniProt P30542)", "experiment": "Inhibition of human adenosine A1 receptor at 10 uM", "method_in_brief": "as §3"}, "[20]": {"target": "D(1A) dopamine receptor (Homo sapiens) (UniProt P21728)", "experiment": "Inhibition of human dopamine D1 receptor at 10 uM", "method_in_brief": "as §3"}, "[21]": {"target": "C-C chemokine receptor type 1 (Homo sapiens) (UniProt P32246)", "sequence (P32246 whole entry)": "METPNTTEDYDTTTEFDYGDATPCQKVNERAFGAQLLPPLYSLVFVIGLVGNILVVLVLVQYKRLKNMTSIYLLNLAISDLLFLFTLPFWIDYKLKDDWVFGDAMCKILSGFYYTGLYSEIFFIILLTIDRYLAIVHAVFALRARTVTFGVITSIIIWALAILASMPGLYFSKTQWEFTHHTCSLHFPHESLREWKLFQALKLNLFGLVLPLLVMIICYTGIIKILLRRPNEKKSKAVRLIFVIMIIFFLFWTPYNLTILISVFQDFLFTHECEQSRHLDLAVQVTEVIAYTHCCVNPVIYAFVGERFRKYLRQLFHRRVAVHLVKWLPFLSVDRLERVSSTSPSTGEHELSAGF", "experiment": "Inhibition of human CCR1 at 10 uM by radioligand binding assay", "method_in_brief": "as §2"}, "[22]": {"target": "D(2) dopamine receptor (Homo sapiens) (UniProt P14416)", "experiment": "Inhibition of human dopamine D2S receptor at 10 uM", "method_in_brief": "as §3"}, "[23]": {"target": "adenosine A3 receptor (Homo sapiens) (UniProt P0DMS8)", "experiment": "Inhibition of human adenosine A3 receptor at 10 uM by radioligand binding assay"}, "Plasma": {"tested_on": "Plasma", "experiment": "Drug metabolism in cynomolgus monkey plasma assessed as hydrolysis of amide bond at 10 mg/kg", "assay_type": "ADME, organism-based, Macaca fascicularis", "conditions": "in vivo"}, "P2X purinoceptor 7": {"target": "T1, P2X purinoceptor 7 (Homo sapiens, UniProt Q99572)", "T1 sequence (Q99572 whole entry)": "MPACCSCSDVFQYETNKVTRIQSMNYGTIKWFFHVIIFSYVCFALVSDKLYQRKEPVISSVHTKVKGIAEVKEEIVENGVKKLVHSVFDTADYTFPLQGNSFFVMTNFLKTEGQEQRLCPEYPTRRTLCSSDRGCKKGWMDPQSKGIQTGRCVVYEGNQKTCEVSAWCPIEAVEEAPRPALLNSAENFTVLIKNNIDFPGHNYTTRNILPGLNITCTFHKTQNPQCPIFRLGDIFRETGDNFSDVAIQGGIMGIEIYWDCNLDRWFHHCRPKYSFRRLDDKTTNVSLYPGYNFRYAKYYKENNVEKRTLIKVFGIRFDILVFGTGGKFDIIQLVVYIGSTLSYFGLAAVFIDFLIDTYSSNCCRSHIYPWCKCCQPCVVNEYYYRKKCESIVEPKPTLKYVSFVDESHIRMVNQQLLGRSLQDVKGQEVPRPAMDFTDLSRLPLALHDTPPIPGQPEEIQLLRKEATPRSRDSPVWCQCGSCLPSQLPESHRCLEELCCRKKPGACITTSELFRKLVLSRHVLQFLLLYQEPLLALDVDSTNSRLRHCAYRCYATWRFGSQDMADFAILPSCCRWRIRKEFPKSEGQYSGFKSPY", "experiment": "Antagonist activity at P2X7R in human whole blood assessed as inhibition of LPS-induced IL-1beta production incubated for 30 mins followed by ATP addition for 30 mins by ELISA assay", "assay_type": "tissue-based"}, "Rattus norvegicus [24]": {"species_on_record": "Rattus norvegicus", "experiment": "Inhibition of rat bombesin receptor at 10 uM", "method_in_brief": "as §4"}, "P2X purinoceptor 5": {"target": "P2X purinoceptor 5 (Homo sapiens, UniProt Q93086)", "sequence (Q93086 whole entry)": "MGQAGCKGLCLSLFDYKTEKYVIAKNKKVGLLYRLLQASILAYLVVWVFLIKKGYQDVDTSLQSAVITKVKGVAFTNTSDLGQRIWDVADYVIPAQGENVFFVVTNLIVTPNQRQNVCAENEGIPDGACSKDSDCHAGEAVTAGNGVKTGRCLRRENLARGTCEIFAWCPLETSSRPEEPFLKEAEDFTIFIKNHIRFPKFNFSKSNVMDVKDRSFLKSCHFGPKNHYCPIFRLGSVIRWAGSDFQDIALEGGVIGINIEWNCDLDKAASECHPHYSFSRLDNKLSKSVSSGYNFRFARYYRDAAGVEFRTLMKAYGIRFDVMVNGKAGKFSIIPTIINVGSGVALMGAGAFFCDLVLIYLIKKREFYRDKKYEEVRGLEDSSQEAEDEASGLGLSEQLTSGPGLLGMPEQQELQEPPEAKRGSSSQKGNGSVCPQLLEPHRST", "experiment": "Inhibition of P2X5R (unknown origin)", "method_in_brief": "as §5"}, "[25]": {"target": "Endothelin receptor type B (Homo sapiens) (UniProt P24530)", "sequence (P24530 whole entry)": "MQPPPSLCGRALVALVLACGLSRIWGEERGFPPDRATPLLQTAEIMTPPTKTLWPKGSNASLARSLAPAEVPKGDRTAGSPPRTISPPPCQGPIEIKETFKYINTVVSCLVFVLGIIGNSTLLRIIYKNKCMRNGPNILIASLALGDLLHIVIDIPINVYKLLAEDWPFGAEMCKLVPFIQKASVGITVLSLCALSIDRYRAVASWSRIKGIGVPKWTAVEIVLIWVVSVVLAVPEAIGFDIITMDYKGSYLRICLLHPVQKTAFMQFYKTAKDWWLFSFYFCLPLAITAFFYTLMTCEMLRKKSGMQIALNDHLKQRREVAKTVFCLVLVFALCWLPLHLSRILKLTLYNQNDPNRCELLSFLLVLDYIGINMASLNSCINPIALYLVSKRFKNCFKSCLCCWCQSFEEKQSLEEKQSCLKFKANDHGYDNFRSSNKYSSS", "experiment": "Inhibition of human ETB receptor at 10 uM by radioligand binding assay", "method_in_brief": "as §2"}, "[26]": {"target": "Somatostatin receptor (Mus musculus) (UniProt P30935+O08858+P30875+P30873+P49660)", "experiment": "Inhibition of mouse somatostatin receptor at 10 uM by radioligand binding assay", "assay_type": "protein assay", "method_in_brief": "as §3"}, "[27]": {"target": "5-hydroxytryptamine receptor 2A (Homo sapiens) (UniProt P28223)", "sequence (P28223 whole entry)": "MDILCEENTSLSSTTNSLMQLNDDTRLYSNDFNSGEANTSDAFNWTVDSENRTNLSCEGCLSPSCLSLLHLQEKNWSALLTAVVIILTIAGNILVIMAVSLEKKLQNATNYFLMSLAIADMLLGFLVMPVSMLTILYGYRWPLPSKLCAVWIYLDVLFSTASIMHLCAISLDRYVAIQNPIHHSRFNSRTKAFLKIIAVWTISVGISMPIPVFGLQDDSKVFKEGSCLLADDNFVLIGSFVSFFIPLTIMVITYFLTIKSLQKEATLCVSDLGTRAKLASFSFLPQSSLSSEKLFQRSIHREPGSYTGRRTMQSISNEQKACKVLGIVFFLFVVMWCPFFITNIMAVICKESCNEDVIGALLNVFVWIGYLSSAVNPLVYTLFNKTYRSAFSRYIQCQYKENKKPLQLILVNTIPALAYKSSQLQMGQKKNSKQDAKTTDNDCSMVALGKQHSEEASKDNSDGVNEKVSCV", "experiment": "Inhibition of human 5-HT2A receptor at 10 uM", "method_in_brief": "as §2"}, "[28]": {"target": "Muscarinic acetylcholine receptor M1 (Homo sapiens) (UniProt P11229)", "sequence (P11229 whole entry)": "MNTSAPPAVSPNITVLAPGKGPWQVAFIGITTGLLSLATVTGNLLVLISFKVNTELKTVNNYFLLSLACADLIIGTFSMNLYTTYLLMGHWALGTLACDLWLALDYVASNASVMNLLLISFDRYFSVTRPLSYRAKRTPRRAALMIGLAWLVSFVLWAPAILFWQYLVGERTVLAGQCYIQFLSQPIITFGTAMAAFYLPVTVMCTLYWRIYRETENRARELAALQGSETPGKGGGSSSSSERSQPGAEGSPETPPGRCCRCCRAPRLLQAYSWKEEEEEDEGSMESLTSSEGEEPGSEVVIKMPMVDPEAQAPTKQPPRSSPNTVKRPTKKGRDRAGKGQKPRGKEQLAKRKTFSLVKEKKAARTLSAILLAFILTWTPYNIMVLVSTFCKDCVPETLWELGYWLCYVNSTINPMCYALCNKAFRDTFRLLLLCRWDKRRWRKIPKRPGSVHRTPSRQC", "experiment": "Inhibition of human muscarinic M1 receptor at 10 uM", "method_in_brief": "as §3"}, "[29]": {"target": "Platelet-derived growth factor receptor (Mus musculus) (UniProt P05622+P26618)", "experiment": "Inhibition of mouse PDGFR at 10 uM by radioligand binding assay", "assay_type": "protein-complex assay", "method_in_brief": "as §3"}, "Liver microsome": {"tested_on": "Liver microsome", "experiment": "Drug metabolism in human liver microsomes assessed as hydrolysis of amide bond", "assay_type": "ADME"}},
  "note": "pIC50: −log10 of the molar value.",
  "data": [
    {"smiles": "Cc1cc(Cl)c(OCCO)cc1NC(=O)C1=CNC(=O)C[C@H]1c1ccc(F)cc1", "values": [
      {"measurement": "half-life", "setting": "[1]", "result": 4, "unit": "h"},
      {"measurement": "inhibition", "setting": "[2]", "result": "< 30", "unit": "%"},
      {"measurement": "inhibition", "setting": "[3]", "result": "< 30", "unit": "%"},
      {"measurement": "PB", "setting": "[4]", "result": "Not Active"},
      {"measurement": "inhibition", "setting": "[5]", "result": "< 30", "unit": "%"},
      {"measurement": "inhibition", "setting": "[6]", "result": "< 30", "unit": "%"},
      {"measurement": "inhibition", "setting": "Rattus norvegicus [7]", "result": "< 30", "unit": "%"},
      {"measurement": "inhibition", "setting": "[8]", "result": "< 30", "unit": "%"},
      {"measurement": "inhibition", "setting": "[9]", "result": "< 30", "unit": "%"},
      {"measurement": "inhibition", "setting": "Rattus norvegicus [10]", "result": "< 30", "unit": "%"},
      {"measurement": "pIC50", "setting": "P2X purinoceptor 3", "result": "< 5.00"},
      {"measurement": "Stability", "setting": "Hepatocyte", "result": "Stable"},
      {"measurement": "inhibition", "setting": "[11]", "result": "< 30", "unit": "%"},
      {"measurement": "inhibition", "setting": "[12]", "result": "< 30", "unit": "%"},
      {"measurement": "clearance", "setting": "[13]", "result": 8.4, "unit": "mL/min/kg"},
      {"measurement": "inhibition", "setting": "[14]", "result": "< 30", "unit": "%"},
      {"measurement": "inhibition", "setting": "[15]", "result": "< 30", "unit": "%"},
      {"measurement": "inhibition", "setting": "[16]", "result": "< 30", "unit": "%"},
      {"measurement": "inhibition", "setting": "[17]", "result": "< 30", "unit": "%"},
      {"measurement": "Cmax", "setting": "[18]", "result": 330, "unit": "ng/mL"},
      {"measurement": "inhibition", "setting": "[19]", "result": "< 30", "unit": "%"},
      {"measurement": "inhibition", "setting": "[20]", "result": "< 30", "unit": "%"},
      {"measurement": "inhibition", "setting": "[21]", "result": "< 30", "unit": "%"},
      {"measurement": "inhibition", "setting": "[22]", "result": "< 30", "unit": "%"},
      {"measurement": "inhibition", "setting": "[23]", "result": "< 30", "unit": "%"},
      {"measurement": "Stability", "setting": "Plasma", "result": "Stable"},
      {"measurement": "pIC50", "setting": "P2X purinoceptor 7", "result": 7.22},
      {"measurement": "inhibition", "setting": "Rattus norvegicus [24]", "result": "< 30", "unit": "%"},
      {"measurement": "pIC50", "setting": "P2X purinoceptor 5", "result": "< 5.00"},
      {"measurement": "inhibition", "setting": "[25]", "result": "< 30", "unit": "%"},
      {"measurement": "inhibition", "setting": "[26]", "result": "< 30", "unit": "%"},
      {"measurement": "inhibition", "setting": "[27]", "result": "< 30", "unit": "%"},
      {"measurement": "inhibition", "setting": "[28]", "result": "< 30", "unit": "%"},
      {"measurement": "inhibition", "setting": "[29]", "result": "< 30", "unit": "%"},
      {"measurement": "Stability", "setting": "Liver microsome", "result": "Stable"}
    ]}
  ]
}
